Laboratory results from ChEMBL document CHEMBL3526003, “Pharmacokinetics of the monohydroxy derivative of oxcarbazepine and its enantiomers after a single intravenous dose given as racemate compared with a single oral dose of oxcarbazepine” (Drug Metab Dispos, 2011).
Blank lines part the entries; values can stand above or below the compound they belong to.

Legend:
[1] = Drug excretion in human urine assessed as total amount of drug eliminated treated with oxcarbazepine at 300 mg, po administered as one-film coated tablet by high-performance liquid chromatography; assay type: ADME, organism-based; conditions: read-out: Ae
Outline: (§1)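 300 mg oral tablet given to 12 healthy adults. Urine was collected in fractions up to 72 h and kept at 2–8 °C, then frozen at -20 °C. Analytes were measured by HPLC before and after β-glucuronidase hydrolysis (pH 6.7, 37 °C, about 15 h). Renal clearance was Ae/plasma AUC. Urinary terminal half-life came from log-linear slopes between 4–18 h and 40–64 h.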

[2] = Terminal half life in human urine treated with oxcarbazepine at 300 mg, po administered as one-film coated tablet by high-performance liquid chromatography; assay type: ADME, organism-based; conditions: read-out: beta t1/2 (converted); outline: as §1
[3] = Terminal half life in human urine treated with monohydroxy derivative of OXC at 250 mg, iv administered as infusion over 30 mins by high-performance liquid chromatography; assay type: ADME, organism-based; conditions: read-out: beta t1/2 (converted)
Outline: (§2)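 250 mg racemic MHD infused intravenously over 30 min to 12 healthy adults. Plasma was drawn at 0 to 30 min and up to 72 h, and urine was fractionated to 72 h. Enantioselective HPLC was used. Renal clearance was Ae/AUC; Vss was CL_T·MRT (AUMC/AUC). Urinary half-life came from log-linear slopes between 4–18 h and 40–64 h.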

[4] = AUC in human at 250 mg, iv administered as infusion over 30 mins by non-enantiospecific assay based high-performance liquid chromatography; assay type: ADME, organism-based; set-up: time < 0.5 hr, dose 250 mg, route intravenous; conditions: plasma
Outline: (§3)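 Crossover of 12 healthy adults: 250 mg racemic MHD infused intravenously over 30 min versus a 300 mg oral tablet, with at least one week of washout. Plasma MHD was measured by non-enantioselective HPLC-UV at 210 nm after C18 solid-phase extraction (LOQ 0.1 µmol/L). Bioavailability f was the dose-corrected ratio of oral to intravenous AUC.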

[5] = AUC (0 to 72 hrs) in human at 150 mg, iv administered as single dose by high-performance liquid chromatography; assay type: ADME, organism-based; set-up: dose 150 mg, time < 72 hr, route intravenous; conditions: plasma
Outline: (§4)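 Pilot ascending-dose study: one healthy subject per level received 150, 200 or 250 mg racemic MHD intravenously as a single dose. Plasma was sampled to 72 h and assayed by non-enantioselective and enantioselective HPLC. AUC(0-72h) was computed by the linear trapezoidal method.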

[6] = AUC (0 to 72 hrs) in human at 200 mg, iv administered as single dose by high-performance liquid chromatography; assay type: ADME, organism-based; set-up: dose 200 mg, time < 72 hr, route intravenous; conditions: plasma; outline: as §4
[7] = AUC (0 to 72 hrs) in human at 250 mg, iv administered as single dose by high-performance liquid chromatography; assay type: ADME, organism-based; set-up: dose 250 mg, time < 72 hr, route intravenous; conditions: plasma; outline: as §4
[8] = Drug excretion in human urine assessed as total amount of drug eliminated at 150 mg, iv administered as single dose measured for 72 hrs post-dose by high-performance liquid chromatography; assay type: ADME, organism-based; conditions: read-out: Ae
Outline: (§5)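 Pilot ascending-dose study: one subject per level received single intravenous racemic MHD (150, 200, 250 mg). Urine was pooled 0–72 h, and unchanged drug was measured by HPLC as percent of dose excreted. Renal clearance was the amount excreted unchanged divided by plasma AUC.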

[9] = Drug excretion in human urine assessed as total amount of drug eliminated at 200 mg, iv administered as single dose measured for 72 hrs post-dose by high-performance liquid chromatography; assay type: ADME, organism-based; conditions: read-out: Ae; outline: as §5
[10] = Drug excretion in human urine assessed as total amount of drug eliminated at 250 mg, iv administered as single dose measured for 72 hrs post-dose by high-performance liquid chromatography; assay type: ADME, organism-based; conditions: read-out: Ae; outline: as §5
[11] = Total plasma clearance in human at 150 mg, iv administered as single dose by high-performance liquid chromatography; assay type: ADME, organism-based
Outline: (§6)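 Pilot study: single intravenous racemic MHD at 150, 200 or 250 mg, one subject per dose. Plasma was sampled to 72 h and analysed by HPLC. Total plasma clearance was computed as Dose/AUC, with AUC from the linear trapezoidal rule.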

[12] = Total plasma clearance in human at 200 mg, iv administered as single dose by high-performance liquid chromatography; assay type: ADME, organism-based; outline: as §6
[13] = Total plasma clearance in human at 250 mg, iv administered as single dose by high-performance liquid chromatography; assay type: ADME, organism-based; outline: as §6
[14] = Renal clearance in human at 150 mg, iv administered as single dose by high-performance liquid chromatography; assay type: ADME, organism-based, Kidney; conditions: in vivo; outline: as §5
[15] = Renal clearance in human at 200 mg, iv administered as single dose by high-performance liquid chromatography; assay type: ADME, organism-based, Kidney; conditions: in vivo; outline: as §5
[16] = Renal clearance in human at 250 mg, iv administered as single dose by high-performance liquid chromatography; assay type: ADME, organism-based, Kidney; conditions: in vivo; outline: as §5
[17] = AUC (0 to 32/48 hrs) in human treated with oxcarbazepine at 300 mg, po administered as one-film coated tablet by high-performance liquid chromatography; assay type: ADME, organism-based; conditions: plasma
Outline: (§7)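 Healthy adults (6 male, 6 female), single 300 mg film-coated tablet by mouth, fasting, in a randomized two-way crossover with at least one week of washout. Venous heparinized blood was drawn at 0–72 h. Plasma was separated at 2200 g and stored at -80 °C. Non-enantioselective and enantioselective HPLC were used. Cmax/tmax were the observed peak; AUC was by linear trapezoidal rule.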

[18] = Renal clearance in human treated with oxcarbazepine at 300 mg, po administered as one-film coated tablet by high-performance liquid chromatography; assay type: ADME, organism-based, Kidney; conditions: in vivo; outline: as §1
[19] = Renal clearance in human treated with monohydroxy derivative of OXC at 250 mg, iv administered as infusion over 30 mins by high-performance liquid chromatography; assay type: ADME, organism-based, Kidney; conditions: in vivo; outline: as §2
[20] = Apparent terminal half life in human plasma treated with monohydroxy derivative of OXC at 250 mg, iv administered as infusion over 30 mins by high-performance liquid chromatography; assay type: ADME, organism-based; conditions: read-out: betat1/2(app) (converted)
Outline: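 Healthy adult volunteers (6 male, 6 female), randomized two-way crossover with at least one week washout; single 250 mg racemic MHD infused i.v. over 30 min. Heparinized plasma sampled 0–30 min then 1–72 h after start of infusion, stored -80 C; enantiomers quantified by enantioselective HPLC.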

[21] = Volume of distribution at steady state in human treated with monohydroxy derivative of OXC at 250 mg, iv administered as infusion over 30 mins by high-performance liquid chromatography; assay type: ADME, organism-based; conditions: in vivo, read-out: Vdss; outline: as §2
[22] = Cmax in human treated with oxcarbazepine at 300 mg, po administered as one-film coated tablet by high-performance liquid chromatography; assay type: ADME, organism-based; set-up: dose 300 mg, route oral; conditions: in vivo; outline: as §7
[23] = AUC (0 to 72 hrs) in human treated with monohydroxy derivative of OXC at 150 mg, iv administered as single dose by high-performance liquid chromatography; assay type: ADME, organism-based; set-up: dose 150 mg, time < 72 hr, route intravenous; conditions: plasma; outline: as §4
[24] = AUC (0 to 72 hrs) in human treated with monohydroxy derivative of OXC at 200 mg, iv administered as single dose by high-performance liquid chromatography; assay type: ADME, organism-based; set-up: time < 72 hr, dose 200 mg, route intravenous; conditions: plasma; outline: as §4
[25] = AUC (0 to 72 hrs) in human treated with monohydroxy derivative of OXC at 250 mg, iv administered as single dose by high-performance liquid chromatography; assay type: ADME, organism-based; set-up: dose 250 mg, time < 72 hr, route intravenous; conditions: plasma; outline: as §4
[26] = Total plasma clearance in human treated with monohydroxy derivative of OXC at 150 mg, iv administered as single dose by high-performance liquid chromatography; assay type: ADME, organism-based; outline: as §6
[27] = Total plasma clearance in human treated with monohydroxy derivative of OXC at 200 mg, iv administered as single dose by high-performance liquid chromatography; assay type: ADME, organism-based; outline: as §6
[28] = Total plasma clearance in human treated with monohydroxy derivative of OXC at 250 mg, iv administered as single dose by high-performance liquid chromatography; assay type: ADME, organism-based; outline: as §6
[29] = Oral bioavailability in human at 300 mg administered as one-film coated tablet by non-enantiospecific assay based high-performance liquid chromatography; assay type: ADME, organism-based; conditions: in vivo; outline: as §3
Plasma = experiment: Drug level in human plasma at 400 mg, po; assay type: ADME, cell-free
[30] = Tmax in human at 300 mg, po administered as one-film coated tablet by high-performance liquid chromatography; assay type: ADME, organism-based; conditions: in vivo; outline: as §7
[31] = Cmax in human at 300 mg, po administered as one-film coated tablet by high-performance liquid chromatography; assay type: ADME, organism-based; set-up: dose 300 mg, route oral; conditions: in vivo; outline: as §7
[32] = AUC in human at 300 mg, po administered as one-film coated tablet by high-performance liquid chromatography; assay type: ADME, organism-based; conditions: plasma; outline: as §7
[33] = Tmax in human treated with monohydroxy derivative of OXC at 250 mg, iv administered as infusion over 30 mins by high-performance liquid chromatography; assay type: ADME, organism-based; conditions: in vivo
Outline: (§8)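 Healthy adults (6 male, 6 female) in an open randomized two-way crossover with at least one week washout. Venous heparinized plasma was sampled at 0, 5, 10, 15, 20, 25 and 30 min and at 1-72 h after the start of infusion, and stored at -80 C. Analytes were measured by non-enantioselective and enantioselective HPLC. Tmax is the observed time of peak concentration, reported as a median.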

[34] = Cmax in human treated with monohydroxy derivative of OXC at 250 mg, iv administered as infusion over 30 mins by high-performance liquid chromatography; assay type: ADME, organism-based; set-up: dose 250 mg, route intravenous; conditions: in vivo; outline: as §8

half-life [2]: 648 min
half-life [3]: 594 min
SMILES: NC(=O)N1c2ccccc2C[C@H](O[C@@H]2O[C@H](C(=O)O)[C@@H](O)[C@H](O)[C@H]2O)c2ccccc21
dose excreted [1]: 38.8%

AUC at 0.5 h [4]: 261 µM·h
AUC(0-t) at 72 h [5]: 109 µM·h
AUC(0-t) at 72 h [6]: 142 µM·h
AUC(0-t) at 72 h [7]: 280 µM·h
clearance [11]: 90 mL/min
clearance [12]: 92 mL/min
clearance [13]: 58.5 mL/min
CL renal [14]: 21.8 mL/min
CL renal [15]: 28.3 mL/min
CL renal [16]: 25 mL/min
SMILES: NC(=O)N1c2ccccc2CC(O)c2ccccc21 (racemic) [LICARBAZEPINE]
dose excreted at 72 h [8]: 24.3%
dose excreted at 72 h [9]: 30.7%
dose excreted at 72 h [10]: 42.8%

AUC at 48 h [17]: 241 µM·h
CL renal [18]: 18.3 mL/min
half-life [2]: 510 min
CL renal at 0.5 h [19]: 15 mL/min
half-life [20]: 636 min
Vd [21]: 45.9 L
Cmax [22]: 11 µM
AUC(0-t) at 72 h [23]: 69 µM·h
AUC(0-t) at 72 h [24]: 92.2 µM·h
AUC(0-t) at 72 h [25]: 192 µM·h
clearance [26]: 71.2 mL/min
clearance [27]: 71.2 mL/min
clearance [28]: 42.7 mL/min
SMILES: NC(=O)N1c2ccccc2C[C@H](O)c2ccccc21 [ESLICARBAZEPINE]
dose excreted [1]: 21.8%

bioavailability [29]: 99%
Drug uptake (Plasma): 2%
Tmax [30]: 1 h
Cmax [31]: 2000 nM
AUC [32]: 6.8 µM·h
Tmax [33]: 30 min
Cmax [34]: 80 nM
SMILES: NC(=O)N1c2ccccc2CC(=O)c2ccccc21 [OXCARBAZEPINE]
